XBP1 UPR activ: adaptive UPR (XBP1) activation; activation, % at 20 µM; CHO-XBP1 luciferase reporter, IRE1-XBP1 UPR activation, luminescence; percent of tunicamycin response, DMSO as zero; 330,000 compounds, 0.33% hits;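 active = versus positive control, 20 µM dose yields 30% or more activation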;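 also: 100% = tunicamycin at 10 µg/mL and 0% = DMSO only wells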
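Material: CHO-XBP1 cells stably carrying IRE1-XBP1-driven luciferase reporter | Medium: F12 with 10% serum | Compound dosing: 20 µM single concentration, DMSO 1% | Incubation: Overnight seeding at 37 °C, 6 h compound treatment at 37 °C | Detection: Steady-Glo luminescence read | Read-out basis: % activation of reporter signal versus tunicamycin and DMSO controls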
tim10-1 inh: inhibits growth of tim10-1 mutant yeast; S. cerevisiae tim10-1 ts strain growth, BacTiter-Glo, 24 h; inhibition, % at 20 µM; 330,000 compounds, 2.2% hits; AID 463190;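 active = inhibition of at least 40%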;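 also: mutant grown at 25 °C; 0% = DMSO wells with yeast and 100% = wells holding no yeast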
TIM10 inh: growth inhibitors of TIM10 yeast strain; AID 463195; S. cerevisiae TIM10 strain growth, BacTiter-Glo luminescence, 24 h; inhibition, % at 10 µM; 330,000 compounds, 1.4% hits;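 active = inhibition of 40% or more at the single tested concentration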;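 also: wild-type TIM10 isogenic control strain grown at permissive 25 °C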
tim23-1 inh: growth inhibitors of tim23-1 mutant yeast; S. cerevisiae tim23-1 growth, BacTiter-Glo luminescence, 24 h; inhibition, % at 20 µM; 330,000 compounds, 1.3% hits; AID 463212;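 active = growth inhibition of the mutant yeast at or above 50%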;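 also: temperature-sensitive mutant grown at 25 °C; plate controls were DMSO-treated mutant yeast for no effect and medium wells lacking yeast for full effect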
UPR CHOP act: apoptotic UPR (CHOP) activation; 330,000 compounds, 0.34% hits; activation, % at 10 µM; CHO-CHOP luciferase reporter, luminescence; percent of tunicamycin response over DMSO baseline;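 active = at 10 µM dose, activation of 40% or more, normalized to positive control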;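 also: 100% = tunicamycin at 10 µg/mL and 0% = DMSO alone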
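Test system: CHO CHOP reporter cells. Input: 500 CHO-CHOP cells per well. Medium: F12 with 10% FBS. Technique: luciferase luminescence. Measure: percent activation relative to tunicamycin control. Dosing: 10 µM compound, 0.5% DMSO. Timing: 16-18 h cell attachment, then 6 h compound exposure, 37 °C.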
tim10 confirm: confirmation of TIM10 yeast growth inhibitors; shares compounds with TIM10 inh; S. cerevisiae tim10 strain growth, BacTiter-Glo luminescence, 24 h; inhibition, % at 10 µM; 4,600 compounds, 63% hits;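 active = inhibition of yeast growth at or above a set limit in either of two replicates at 10 µM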;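 also: this counterscreen used the strain with wild-type TIM10; 0% = yeast with DMSO and 100% = medium wells lacking yeast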
tim23-1 confirm: tim23-1 yeast growth inhibition, confirmed; 4,400 compounds, 83% hits; inhibition, % at 20 µM; S. cerevisiae tim23-1 growth, BacTiter-Glo luminescence, 24 h; shares compounds with tim23-1 inh; AID 463218;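 active = inhibition above about 39% in either of two replicate wells at 20 µM, limit read from the data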;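 also: temperature-sensitive tim23-1 mutant grown at 25 °C; 0% = DMSO wells with yeast and 100% = medium wells without yeast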
Numbers without * were called inactive; nt = no result given. Sampled rows, rich in hits. Any-hit rate of the full collection: about 3.9%.

SMILES	XBP1 UPR activ	tim10-1 inh	TIM10 inh	tim23-1 inh	UPR CHOP act	tim10 confirm	tim23-1 confirm
CCn1c(CSc2nc3ccccc3s2)nc2ccccc21	0	37	51*	54*	1	44*	52*
CS/C(=N/S(=O)(=O)c1ccc(C)cc1)c1ccccc1	-3	-5	-9	15	-1	nt	nt
CCOC(=O)c1ccccc1NC(=O)CSc1nc2ccccc2c(=O)n1CCCN1CCOCC1	6	3	13	42	0	nt	nt
COc1ccc(C(=O)/C=C/c2ccc(OC(=O)c3cc(OC)c(OC)c(OC)c3)cc2)cc1	-2	20	24	9	-1	nt	nt
CCN1C(=O)/C(=C2\SC(N3CCOCC3)=NC2=O)c2ccccc21	10	9	-8	-13	4	nt	nt
COc1cccc2cc(C(=O)NCCc3ccccc3)oc12	2	32	50*	62*	4	37*	77*
Cn1c(=O)c2c(-c3ccccc3)n3c4ccccc4ncc3c2n(C)c1=O	4	24	42*	17	-1	-16	nt
CCOC(=O)c1ccc(NS(=O)(=O)c2cc3c4c(c2)CCN4C(=O)CC3)cc1	-4	12	6	14	0	nt	nt
CCOC(=O)c1cc(-c2ccncc2)nc2c1c(C)nn2C	12	37	45*	53*	0	41*	51*
CCC(=O)NC(=S)Nc1ccc(Cl)cn1	-2	27	21	39	2	nt	nt
CCC(C)(C)n1nnnc1C(c1cccnc1)N1CCCc2ccccc21 (centres undefined)	1	38	40*	35	0	37*	nt
O=C(Nc1ccc2c(c1)nc1n2CCN(Cc2ccccc2)C1)c1cccs1	1	28	67*	53*	-2	57*	73*
CCn1c(=O)c(C(=O)NCc2cccnc2)c(O)c2ccccc21	2	32	44*	42	-1	33*	nt
Oc1ccccc1-c1nc(NC2CCCC2)c2ccccc2n1	1	30	44*	64*	0	35*	58*
CCCC1CCC(c2ccc(C(=O)NN)cc2)CC1 (centres undefined)	-3	32	47*	55*	1	32*	18
COc1ccc2cc3cc(C(=O)N4CCN(Cc5ccc6c(c5)OCO6)CC4)oc3nc2c1	-3	39	40*	68*	-1	-3	83*
CCOC(=O)c1c(N)sc(C(=O)OC)c1C	6	2	-15	6	-2	nt	nt
N/C(Cc1cccc2ccccc12)=N\OC(=O)c1cccs1	2	32	61*	63*	-1	78*	72*
Cc1ccc(-c2cc(-c3n[nH]c(=S)n3C)c3ccccc3n2)cc1	7	36	50*	52*	3	48*	59*
O=C(NC(=S)NNC(=O)c1ccccc1O)c1ccccc1	-1	11	49*	62*	3	42*	-28
Cc1cccc(-n2c(-c3csc(C(C)C)c3)n[nH]c2=S)c1	0	31	42*	43	1	30	nt
CCc1ccc2c(c1)C1(C(=O)N2)N2CCCC2C(C(=O)c2ccc3ccccc3c2)C12C(=O)Nc1ccccc12 (centres undefined)	12	38	33	34	3	nt	nt
O=C(Nc1ccc2oc(-c3cccnc3)nc2c1)c1cccnc1	5	-16	-2	4	1	nt	nt
CCOC(=O)N1CCC2(CC1)C(C#N)=C(N)Oc1c2c(C)nn1-c1cccc(Cl)c1	-2	31	44*	58*	2	30	58*
O=C(N/N=C/c1ccc2c(c1)OCO2)c1cccs1	2	28	57*	50	4	48*	nt
SMILES	XBP1 UPR activ	tim10-1 inh	TIM10 inh	tim23-1 inh	UPR CHOP act	tim10 confirm	tim23-1 confirm
CCOc1ccccc1NC(=O)N1CCC(NC(=O)C2CCCCC2)CC1	0	0	6	12	2	nt	nt
CCOCCCNC(=O)/C(C#N)=C/c1cc(OC)c(O)c([N+](=O)[O-])c1	3	13	23	20	0	nt	nt
O=S(=O)(Nc1ccc2c(c1)OCCO2)c1c(F)cccc1F	1	16	18	5	2	nt	nt
Cc1ccc(-c2cc(-c3ccccc3Cl)[nH]n2)c(O)c1	2	25	51*	65*	3	65*	9
C=CC[C@@H](CC(=O)N[C@@H](CO)Cc1ccccc1)C(=O)NC[C@H](OC(=O)[C@@H](CC=C)Cc1ccc(F)cc1)c1ccccc1	2	-3	-6	19	6	nt	nt
Cc1csc(CNC(=O)C2CCC(=O)N(CCCc3ccccc3)C2)n1 (centres undefined)	-10	19	-3	11	-1	nt	nt
CNC(=S)N/N=C(\C)c1ccc(C(C)(C)C)cc1	1	31	48*	50*	5	0	38
O=C(N/N=C/c1ccco1)c1cc2ccccc2o1	-5	23	41*	66*	4	12	64*
COc1ccc(/C(N)=N/OC(=O)c2ccco2)cc1	-3	3	10	12	-1	nt	nt
COc1cccc(OCc2cc(C(=O)N3CCN(C)C(c4ccccc4)C3)no2)c1 (centres undefined)	-2	39	41*	53*	4	50*	48*
Cc1ccc(C(=O)Nc2ccc(S(=O)(=O)N3CCc4ccccc4C3)cc2)o1	1	18	12	14	-2	nt	nt
Cc1cccc(C(=O)Nc2c(C(=O)N(C)C)cnn2-c2ccccc2)c1	-5	2	2	15	2	nt	nt
Nc1ccc(-c2nc3c(ccc4ccccc43)[nH]2)cc1	-3	5	66*	58*	-1	66*	52*
COc1cccc(NC(=O)C(=O)N/N=C(\C)CC(=O)Nc2ccc(NC(C)=O)cc2)c1	1	-4	16	-2	12	nt	nt
COC(=O)[C@]1(Cc2ccccc2)N[C@H](CN(C)C(=O)Nc2ccc(OC)cc2)[C@@H]2C(=O)N(Cc3ccccc3)C(=O)[C@@H]21	-2	10	13	13	2	nt	nt
CC(NC(=O)COC(=O)C1(C)CC1(Cl)Cl)c1ccccc1 (centres undefined)	1	4	2	9	0	nt	nt
CN(C)C(=S)NC(=O)C12CC3CC(C)(CC(C)(C3)C1)C2	-2	4	11	30	1	nt	nt
COCCN(C(=O)C1CCN(C(=O)c2ccccc2C)CC1)c1c(N)n(CC(C)C)c(=O)[nH]c1=O	-2	-7	1	4	0	nt	nt
CC(C)C(NC(=O)c1ccco1)C(=O)NCc1ccc(C(=O)O)cc1 (centres undefined)	-3	0	-5	4	2	nt	nt
Cc1ccc2cc3cc(C(=O)N4CC(C)CC(C)C4)oc3nc2c1 (centres undefined)	3	38	48*	53*	2	39*	60*
O=C(CN1C(=O)NC2(CCCCC2)C1=O)N1CCOCC1	2	8	8	13	0	nt	nt

Source: PubChem (Sanford-Burnham Center for Chemical Genomics)
